Legend:
Histone deacetylase 1 = Histone deacetylase 1 (Homo sapiens, UniProt Q13547); experiment: Inhibition of HDAC1 (unknown origin) expressed in HEK293 cells using [3H]acetylated human histone H4 peptide as substrate by scintillation counting; format: cell-based
Histone deacetylase 2 = Histone deacetylase 2 (Homo sapiens, UniProt Q92769); experiment: Inhibition of flag-tagged HDAC2 (unknown origin) expressed in SF21 cells using [3H]acetylated human histone H4 peptide as substrate by scintillation counting
Chain of Histone deacetylase 2 (Q92769 whole entry): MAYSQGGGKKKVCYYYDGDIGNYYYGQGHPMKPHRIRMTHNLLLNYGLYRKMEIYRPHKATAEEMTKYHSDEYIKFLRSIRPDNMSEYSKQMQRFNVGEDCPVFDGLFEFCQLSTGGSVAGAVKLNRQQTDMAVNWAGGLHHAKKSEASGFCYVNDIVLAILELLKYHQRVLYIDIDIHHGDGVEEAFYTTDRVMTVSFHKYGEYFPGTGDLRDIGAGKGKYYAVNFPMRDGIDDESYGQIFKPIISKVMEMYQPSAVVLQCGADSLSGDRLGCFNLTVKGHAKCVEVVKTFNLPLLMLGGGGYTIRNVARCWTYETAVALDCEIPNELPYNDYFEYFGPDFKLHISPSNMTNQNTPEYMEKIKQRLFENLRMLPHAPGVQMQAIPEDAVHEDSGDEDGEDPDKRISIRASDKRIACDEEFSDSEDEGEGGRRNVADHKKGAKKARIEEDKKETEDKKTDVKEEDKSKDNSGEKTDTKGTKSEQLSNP

Histone deacetylase 3 = Histone deacetylase 3 (Homo sapiens, UniProt O15379); experiment: Inhibition of HDAC3 (unknown origin) expressed in HEK293 cells using [3H]acetylated human histone H4 peptide as substrate by scintillation counting
Chain of Histone deacetylase 3 (O15379 whole entry): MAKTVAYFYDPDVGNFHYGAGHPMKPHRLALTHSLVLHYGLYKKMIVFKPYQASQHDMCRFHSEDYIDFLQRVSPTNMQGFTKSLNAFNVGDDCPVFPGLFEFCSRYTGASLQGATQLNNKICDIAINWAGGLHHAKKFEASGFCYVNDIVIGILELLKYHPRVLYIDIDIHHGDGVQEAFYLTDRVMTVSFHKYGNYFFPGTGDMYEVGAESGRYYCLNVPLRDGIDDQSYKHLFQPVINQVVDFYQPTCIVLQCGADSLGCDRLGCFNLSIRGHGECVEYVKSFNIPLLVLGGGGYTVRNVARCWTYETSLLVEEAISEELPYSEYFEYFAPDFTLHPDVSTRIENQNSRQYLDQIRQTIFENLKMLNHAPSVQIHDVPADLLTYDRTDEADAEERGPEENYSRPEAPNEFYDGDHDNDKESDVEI

Histone deacetylase 4 = Histone deacetylase 4 (Homo sapiens, UniProt P56524); experiment: Inhibition of HDAC4 (unknown origin) expressed in HEK293 cells using [3H]acetylated human histone H4 peptide as substrate by scintillation counting
Chain of Histone deacetylase 4 (P56524 whole entry): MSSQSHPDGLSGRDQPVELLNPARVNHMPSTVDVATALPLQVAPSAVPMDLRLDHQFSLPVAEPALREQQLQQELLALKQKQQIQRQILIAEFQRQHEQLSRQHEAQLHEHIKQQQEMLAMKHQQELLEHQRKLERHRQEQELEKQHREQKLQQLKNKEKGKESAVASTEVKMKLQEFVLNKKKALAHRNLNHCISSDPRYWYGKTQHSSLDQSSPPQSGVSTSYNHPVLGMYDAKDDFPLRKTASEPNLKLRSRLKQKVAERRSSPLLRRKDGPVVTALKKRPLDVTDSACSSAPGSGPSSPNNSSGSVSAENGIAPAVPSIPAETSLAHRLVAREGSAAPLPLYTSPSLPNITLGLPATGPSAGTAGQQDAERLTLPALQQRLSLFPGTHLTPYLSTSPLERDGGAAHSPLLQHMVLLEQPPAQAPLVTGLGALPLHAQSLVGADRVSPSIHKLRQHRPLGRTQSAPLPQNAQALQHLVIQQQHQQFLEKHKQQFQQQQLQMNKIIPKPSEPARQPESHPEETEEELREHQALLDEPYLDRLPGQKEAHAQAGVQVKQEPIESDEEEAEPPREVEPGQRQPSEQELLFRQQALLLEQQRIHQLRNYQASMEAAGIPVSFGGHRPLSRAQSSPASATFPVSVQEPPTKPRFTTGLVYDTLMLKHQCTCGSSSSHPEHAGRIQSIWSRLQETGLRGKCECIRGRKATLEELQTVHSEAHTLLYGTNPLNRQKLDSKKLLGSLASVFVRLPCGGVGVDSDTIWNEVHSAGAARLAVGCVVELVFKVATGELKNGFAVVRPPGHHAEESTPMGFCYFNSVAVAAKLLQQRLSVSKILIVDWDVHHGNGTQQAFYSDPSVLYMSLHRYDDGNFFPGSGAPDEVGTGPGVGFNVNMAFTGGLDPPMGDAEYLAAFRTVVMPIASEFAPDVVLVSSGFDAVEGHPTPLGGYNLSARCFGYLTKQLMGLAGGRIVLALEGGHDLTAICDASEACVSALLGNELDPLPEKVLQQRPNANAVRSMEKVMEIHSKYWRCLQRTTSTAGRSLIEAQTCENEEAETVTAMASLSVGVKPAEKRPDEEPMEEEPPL

[1] = target: T1, Protein deacetylase HDAC6 (Homo sapiens, UniProt Q9UBN7); experiment: Inhibition of HDAC6 (unknown origin) expressed in HEK293 cells using [3H]acetylated human histone H4 peptide as substrate by scintillation counting
T1 sequence (Q9UBN7 whole entry): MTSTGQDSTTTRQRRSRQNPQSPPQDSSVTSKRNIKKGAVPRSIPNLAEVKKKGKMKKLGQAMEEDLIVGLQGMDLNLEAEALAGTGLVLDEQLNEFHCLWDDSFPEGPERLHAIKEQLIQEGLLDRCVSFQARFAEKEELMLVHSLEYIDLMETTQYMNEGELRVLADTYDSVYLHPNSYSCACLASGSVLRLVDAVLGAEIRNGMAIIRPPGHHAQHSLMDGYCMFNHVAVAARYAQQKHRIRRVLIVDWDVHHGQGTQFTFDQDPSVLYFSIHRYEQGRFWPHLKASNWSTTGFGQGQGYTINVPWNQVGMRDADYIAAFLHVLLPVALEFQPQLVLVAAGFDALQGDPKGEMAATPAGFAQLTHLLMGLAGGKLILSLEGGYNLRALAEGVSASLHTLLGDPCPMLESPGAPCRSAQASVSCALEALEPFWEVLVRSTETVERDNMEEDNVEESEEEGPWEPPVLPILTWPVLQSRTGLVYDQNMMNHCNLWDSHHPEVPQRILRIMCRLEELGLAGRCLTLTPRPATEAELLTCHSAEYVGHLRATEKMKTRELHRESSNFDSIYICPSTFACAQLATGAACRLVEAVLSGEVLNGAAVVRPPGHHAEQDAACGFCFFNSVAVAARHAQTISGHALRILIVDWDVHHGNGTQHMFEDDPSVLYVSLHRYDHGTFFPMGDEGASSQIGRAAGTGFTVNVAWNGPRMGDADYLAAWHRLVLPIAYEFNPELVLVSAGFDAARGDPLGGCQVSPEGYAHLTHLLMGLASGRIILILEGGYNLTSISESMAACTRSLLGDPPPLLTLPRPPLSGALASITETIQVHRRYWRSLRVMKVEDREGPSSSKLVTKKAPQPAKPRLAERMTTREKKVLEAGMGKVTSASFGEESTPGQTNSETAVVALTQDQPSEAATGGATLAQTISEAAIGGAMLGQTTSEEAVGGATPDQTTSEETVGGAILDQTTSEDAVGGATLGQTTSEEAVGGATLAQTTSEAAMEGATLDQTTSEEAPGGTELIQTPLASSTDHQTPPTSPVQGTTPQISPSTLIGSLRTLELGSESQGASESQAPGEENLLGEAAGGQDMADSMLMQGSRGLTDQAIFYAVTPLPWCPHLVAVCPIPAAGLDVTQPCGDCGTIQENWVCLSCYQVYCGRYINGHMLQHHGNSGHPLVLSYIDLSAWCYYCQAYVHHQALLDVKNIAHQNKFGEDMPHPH

Histone deacetylase 8 = target: T2, Histone deacetylase 8 (Homo sapiens, UniProt Q9BY41); experiment: Inhibition of his-strep-tagged HDAC8 (unknown origin) expressed in SF9 cells using [3H]acetylated human histone H4 peptide as substrate by scintillation counting
T2 sequence (Q9BY41 whole entry): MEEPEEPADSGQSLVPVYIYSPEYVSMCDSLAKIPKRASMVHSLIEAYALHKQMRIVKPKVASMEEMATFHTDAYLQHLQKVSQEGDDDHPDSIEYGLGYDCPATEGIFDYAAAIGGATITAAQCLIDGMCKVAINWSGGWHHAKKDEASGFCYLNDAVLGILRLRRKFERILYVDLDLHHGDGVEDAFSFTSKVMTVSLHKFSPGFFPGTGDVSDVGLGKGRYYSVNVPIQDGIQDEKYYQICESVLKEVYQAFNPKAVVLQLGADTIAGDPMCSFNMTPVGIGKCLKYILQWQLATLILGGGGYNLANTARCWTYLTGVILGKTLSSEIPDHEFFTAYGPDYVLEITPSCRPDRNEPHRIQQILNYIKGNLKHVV

CYP1A2 = CYP1A2 (Homo sapiens, UniProt P05177); experiment: Activity of recombinant human CYP1A2 expressed in Escherichia coli JM109 co-expressing P450 reductase assessed as enzyme-mediated drug metabolism measured as compound remaining after 1 hr by LC-MS analysis; format: ADME; conditions: read-out: Stability
How it was run: (§1)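 Whole E. coli cells were diluted in PSE buffer (50 mM KH2PO4, 250 mM sucrose, 0.25 mM EDTA, pH 7.4) to 100 mg/ml wet biomass. Each suspension was mixed with DL-isocitrate and substrate stock (5 mg/ml in ACN/DMSO 19:1) in aerated caps. Incubation was at 30°C, 1100 rpm for 0.5 or 1 h. Reactions were stopped with ACN/methanol (1:1) and centrifuged, and the supernatant was analysed by LC-MS.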

CYP1B1 = CYP1B1 (Homo sapiens, UniProt Q16678); experiment: Activity of recombinant human CYP1B1 expressed in Escherichia coli JM109 co-expressing P450 reductase assessed as enzyme-mediated drug metabolism measured as compound remaining after 1 hr by LC-MS analysis; format: ADME; conditions: read-out: Stability; how it was run: as §1
CYP2A6 = CYP2A6 (Homo sapiens, UniProt P11509); experiment: Activity of recombinant human CYP2A6 expressed in Escherichia coli JM109 co-expressing P450 reductase assessed as enzyme-mediated drug metabolism measured as compound remaining after 1 hr by LC-MS analysis; format: ADME; conditions: read-out: Stability; how it was run: as §1
CYP2C8 = CYP2C8 (Homo sapiens, UniProt P10632); experiment: Activity of recombinant human CYP2C8 expressed in Escherichia coli JM109 co-expressing P450 reductase assessed as enzyme-mediated drug metabolism measured as compound remaining after 1 hr by LC-MS analysis; format: ADME; conditions: read-out: Stability; how it was run: as §1
Chain of CYP2C8 (P10632 whole entry): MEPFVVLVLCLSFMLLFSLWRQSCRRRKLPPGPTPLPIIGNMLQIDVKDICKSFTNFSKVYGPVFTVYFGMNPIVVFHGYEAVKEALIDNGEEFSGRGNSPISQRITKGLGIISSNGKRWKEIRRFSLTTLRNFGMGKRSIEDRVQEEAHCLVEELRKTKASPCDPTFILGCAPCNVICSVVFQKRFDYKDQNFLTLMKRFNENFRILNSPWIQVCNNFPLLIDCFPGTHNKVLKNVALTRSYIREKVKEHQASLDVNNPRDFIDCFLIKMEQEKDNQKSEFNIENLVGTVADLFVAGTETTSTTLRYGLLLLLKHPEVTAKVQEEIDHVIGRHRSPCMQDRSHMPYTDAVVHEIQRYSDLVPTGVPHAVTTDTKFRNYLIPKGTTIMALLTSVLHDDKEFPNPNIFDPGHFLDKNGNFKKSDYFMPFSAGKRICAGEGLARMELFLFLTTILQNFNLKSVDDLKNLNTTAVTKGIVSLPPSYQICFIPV

CYP2C9 = CYP2C9 (Homo sapiens, UniProt P11712); experiment: Activity of recombinant human CYP2C9 expressed in Escherichia coli JM109 co-expressing P450 reductase assessed as enzyme-mediated drug metabolism measured as compound remaining after 1 hr by LC-MS analysis; format: ADME; conditions: read-out: Stability; how it was run: as §1
CYP2C18 = CYP2C18 (Homo sapiens, UniProt P33260); experiment: Activity of recombinant human CYP2C18 expressed in Escherichia coli JM109 co-expressing P450 reductase assessed as enzyme-mediated drug metabolism measured as compound remaining after 1 hr by LC-MS analysis; format: ADME; conditions: read-out: Stability; how it was run: as §1
CYP2C19 = CYP2C19 (Homo sapiens, UniProt P33261); experiment: Activity of recombinant human CYP2C19 expressed in Escherichia coli JM109 co-expressing P450 reductase assessed as enzyme-mediated drug metabolism measured as compound remaining after 1 hr by LC-MS analysis; format: ADME; conditions: read-out: Stability; how it was run: as §1
CYP2D6 [2] = target: T3, CYP2D6 (Homo sapiens, UniProt P10635); experiment: Activity of recombinant human CYP2D6 expressed in Escherichia coli JM109 co-expressing P450 reductase assessed as enzyme-mediated drug metabolism measured as compound remaining after 1 hr by LC-MS analysis; format: ADME; conditions: read-out: Stability; how it was run: as §1
T3 sequence (P10635 whole entry): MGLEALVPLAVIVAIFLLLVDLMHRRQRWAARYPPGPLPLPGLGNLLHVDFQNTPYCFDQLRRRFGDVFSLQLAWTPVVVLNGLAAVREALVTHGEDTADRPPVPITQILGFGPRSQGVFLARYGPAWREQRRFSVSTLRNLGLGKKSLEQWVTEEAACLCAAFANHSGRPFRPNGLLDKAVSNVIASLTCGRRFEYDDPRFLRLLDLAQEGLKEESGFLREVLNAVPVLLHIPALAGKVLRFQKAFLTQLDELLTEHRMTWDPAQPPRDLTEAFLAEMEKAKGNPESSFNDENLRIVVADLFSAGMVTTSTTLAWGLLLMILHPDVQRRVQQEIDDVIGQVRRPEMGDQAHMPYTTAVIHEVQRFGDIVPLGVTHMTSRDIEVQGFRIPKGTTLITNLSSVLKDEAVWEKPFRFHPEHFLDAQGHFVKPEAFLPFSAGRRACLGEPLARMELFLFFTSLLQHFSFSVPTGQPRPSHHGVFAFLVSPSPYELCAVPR

CYP2E1 = CYP2E1 (Homo sapiens, UniProt P05181); experiment: Activity of recombinant human CYP2E1 expressed in Escherichia coli JM109 co-expressing P450 reductase assessed as enzyme-mediated drug metabolism measured as compound remaining after 1 hr by LC-MS analysis; format: ADME; conditions: read-out: Stability; how it was run: as §1
CYP3A4 [3] = target: T4, CYP3A4 (Homo sapiens, UniProt P08684); experiment: Activity of recombinant human CYP3A4 expressed in Escherichia coli JM109 co-expressing P450 reductase assessed as enzyme-mediated drug metabolism measured as compound remaining after 1 hr by LC-MS analysis; format: ADME; conditions: read-out: Stability; how it was run: as §1
T4 sequence (P08684 whole entry): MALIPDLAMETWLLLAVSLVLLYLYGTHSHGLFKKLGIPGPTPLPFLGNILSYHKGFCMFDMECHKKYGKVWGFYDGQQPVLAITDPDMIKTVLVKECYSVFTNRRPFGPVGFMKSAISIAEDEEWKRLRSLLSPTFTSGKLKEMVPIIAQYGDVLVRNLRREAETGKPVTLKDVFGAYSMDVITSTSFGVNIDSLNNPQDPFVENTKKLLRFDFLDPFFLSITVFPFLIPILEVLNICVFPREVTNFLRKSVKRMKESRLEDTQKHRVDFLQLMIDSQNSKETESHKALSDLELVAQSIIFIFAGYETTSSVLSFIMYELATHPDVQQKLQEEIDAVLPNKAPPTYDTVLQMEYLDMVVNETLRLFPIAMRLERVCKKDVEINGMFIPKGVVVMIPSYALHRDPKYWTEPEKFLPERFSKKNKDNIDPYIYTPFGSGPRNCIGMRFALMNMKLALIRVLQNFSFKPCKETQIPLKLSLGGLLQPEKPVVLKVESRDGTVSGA

CYP3A4 [4] = target: T4, CYP3A4; experiment: Activity of recombinant human CYP3A4 expressed in Escherichia coli JM109 co-expressing P450 reductase assessed as enzyme-mediated drug metabolism measured as compound remaining after 1 hr by LC-MS analysis in presence of cytochrome b5; format: ADME; conditions: read-out: Stability; how it was run: as §1
CYP3A5 = CYP3A5 (Homo sapiens, UniProt P20815); experiment: Activity of recombinant human CYP3A5 expressed in Escherichia coli JM109 co-expressing P450 reductase assessed as enzyme-mediated drug metabolism measured as compound remaining after 1 hr by LC-MS analysis; format: ADME; conditions: read-out: Stability; how it was run: as §1
CYP4A11 = CYP4A11 (Homo sapiens, UniProt Q02928); experiment: Activity of recombinant human CYP4A11 expressed in Escherichia coli JM109 co-expressing P450 reductase assessed as enzyme-mediated drug metabolism measured as compound remaining after 1 hr by LC-MS analysis; format: ADME; conditions: read-out: Stability; how it was run: as §1
[5] = Drug metabolism in Escherichia coli JM109 assessed as compound remaining after 1 hr by LC-MS analysis; format: ADME, organism-based; conditions: read-out: Stability; how it was run: as §1
CYP3A4 [6] = target: T4, CYP3A4; experiment: Activity of recombinant human CYP3A4 expressed in supersomes assessed as enzyme-mediated drug metabolism measured as compound remaining at 10 uM after 1 hr by LC-MS analysis; format: ADME; conditions: read-out: Stability
How it was run: (§2)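 Insect-cell Supersomes coexpressing the rh P450 and rh P450 reductase were incubated with 10 µM substrate in 185 mM HEPES pH 7.5. The mix contained 6.65 mM MgCl2, 0.5 mM NADP, 2.54 mM DL-isocitrate and isocitric dehydrogenase. The reaction was started with the NADPH-regenerating system and run 1 h at 30°C without shaking. It was extracted with 1 volume ACN, centrifuged at 21,000g, and the supernatant analysed by LC-MS.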

CYP2D6 [7] = target: T3, CYP2D6; experiment: Activity of recombinant human CYP2D6 expressed in supersomes assessed as enzyme-mediated drug metabolism measured as compound remaining at 10 uM after 1 hr by LC-MS analysis; format: ADME; conditions: read-out: Stability; how it was run: as §2
CYP2B6 = CYP2B6 (Homo sapiens, UniProt P20813); experiment: Activity of recombinant human CYP2B6 expressed in Escherichia coli JM109 co-expressing P450 reductase assessed as enzyme-mediated drug metabolism measured as compound remaining after 1 hr by LC-MS analysis; format: ADME; conditions: read-out: Stability; how it was run: as §1
Chain of CYP2B6 (P20813 whole entry): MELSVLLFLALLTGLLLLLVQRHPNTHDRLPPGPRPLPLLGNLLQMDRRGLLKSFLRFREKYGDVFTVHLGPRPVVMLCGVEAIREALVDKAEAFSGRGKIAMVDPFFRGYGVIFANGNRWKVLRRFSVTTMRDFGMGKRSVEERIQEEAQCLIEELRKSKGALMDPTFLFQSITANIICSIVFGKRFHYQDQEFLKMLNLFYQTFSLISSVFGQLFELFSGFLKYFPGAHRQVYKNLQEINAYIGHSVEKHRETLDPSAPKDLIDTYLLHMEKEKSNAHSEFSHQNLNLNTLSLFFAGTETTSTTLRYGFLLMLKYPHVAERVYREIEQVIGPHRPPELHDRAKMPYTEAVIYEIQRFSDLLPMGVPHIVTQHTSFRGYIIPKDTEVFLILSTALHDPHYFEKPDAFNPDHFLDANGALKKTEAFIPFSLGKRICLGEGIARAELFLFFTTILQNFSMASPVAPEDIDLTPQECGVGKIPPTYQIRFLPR

CYP1A1 = CYP1A1 (Homo sapiens, UniProt P04798); experiment: Activity of recombinant human CYP1A1 expressed in Escherichia coli JM109 co-expressing P450 reductase assessed as enzyme-mediated drug metabolism measured as compound remaining after 1 hr by LC-MS analysis; format: ADME; conditions: read-out: Stability; how it was run: as §1
Chain of CYP1A1 (P04798 whole entry): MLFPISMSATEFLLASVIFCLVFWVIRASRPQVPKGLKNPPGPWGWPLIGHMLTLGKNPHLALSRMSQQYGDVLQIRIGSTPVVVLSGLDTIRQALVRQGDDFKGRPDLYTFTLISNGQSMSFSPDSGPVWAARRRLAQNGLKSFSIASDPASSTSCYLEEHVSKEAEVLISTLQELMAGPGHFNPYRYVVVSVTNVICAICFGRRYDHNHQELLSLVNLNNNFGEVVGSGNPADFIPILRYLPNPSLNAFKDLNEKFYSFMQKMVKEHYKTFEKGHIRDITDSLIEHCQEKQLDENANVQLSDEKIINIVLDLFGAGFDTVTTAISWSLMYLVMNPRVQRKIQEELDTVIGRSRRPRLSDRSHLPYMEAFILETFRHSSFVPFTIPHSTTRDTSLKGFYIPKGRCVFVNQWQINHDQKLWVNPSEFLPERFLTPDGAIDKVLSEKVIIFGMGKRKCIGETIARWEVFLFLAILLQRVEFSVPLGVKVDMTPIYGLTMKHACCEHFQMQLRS

Chain of Histone deacetylase 1 (Q13547 whole entry): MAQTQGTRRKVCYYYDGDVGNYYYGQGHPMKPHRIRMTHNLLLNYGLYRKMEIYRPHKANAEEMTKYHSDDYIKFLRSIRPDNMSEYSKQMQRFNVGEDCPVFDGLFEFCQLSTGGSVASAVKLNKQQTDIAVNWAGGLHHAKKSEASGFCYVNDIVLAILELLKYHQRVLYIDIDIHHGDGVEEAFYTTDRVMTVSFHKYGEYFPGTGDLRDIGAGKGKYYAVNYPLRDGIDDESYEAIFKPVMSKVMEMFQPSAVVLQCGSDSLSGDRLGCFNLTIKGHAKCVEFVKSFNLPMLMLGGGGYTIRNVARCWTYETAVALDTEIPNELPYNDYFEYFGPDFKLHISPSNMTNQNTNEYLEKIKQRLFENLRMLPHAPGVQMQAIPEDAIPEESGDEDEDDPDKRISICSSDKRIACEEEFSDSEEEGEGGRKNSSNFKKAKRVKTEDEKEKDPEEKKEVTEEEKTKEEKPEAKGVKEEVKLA

IC50 (Histone deacetylase 1)	IC50 (Histone deacetylase 2)	IC50 (Histone deacetylase 3)	IC50 (Histone deacetylase 4)	IC50 [1]	IC50 (Histone deacetylase 8)	Structure (SMILES)	also measured
0.14 µM	1.5 µM	0.18 µM	0.23 µM	0.062 µM	0.92 µM	C[C@@]12Nc3ccccc3[C@]1(O)CCN2Cc1ccc(/C=C/C(=O)NO)cc1	–
11 µM	29 µM	22 µM	18 µM	> 30 µM	22 µM	Cc1[nH]c2ccccc2c1CCNCc1ccc(/C=C/C(N)=O)cc1	–
4.6 µM	27 µM	3.3 µM	4.6 µM	4.9 µM	6.8 µM	Cc1[nH]c2cc(O)ccc2c1CCNCc1ccc(/C=C/C(N)=O)cc1	–
0.97 µM	6 µM	0.93 µM	1 µM	1.1 µM	23 µM	C[C@@]12Nc3ccccc3[C@]1(O)CCN2Cc1ccc(/C=C/C(N)=O)cc1	–
–	–	–	–	–	–	Cc1[nH]c2ccccc2c1CCNCc1ccc(/C=C/C(=O)NO)cc1 [PANOBINOSTAT]	remaining at 1 h (CYP1A2): 72%; remaining at 1 h (CYP1B1): 79%; remaining at 1 h (CYP2A6): 81%; remaining at 1 h (CYP2C8): 63%; remaining at 1 h (CYP2C9): 34%; remaining at 1 h (CYP2C18): 56%; remaining at 1 h (CYP2C19): 80%; remaining at 1 h (CYP2D6 [2]): 44%; remaining at 1 h (CYP2E1): 50%; remaining at 1 h (CYP3A4 [3]): 37%; remaining at 1 h (CYP3A4 [4]): 45%; remaining at 1 h (CYP3A5): 73%; remaining at 1 h (CYP4A11): 59%; remaining at 1 h [5]: 55%; remaining at 1 h, 10 µM (CYP3A4 [6]): 94%; remaining at 1 h, 10 µM (CYP2D6 [7]): 94%; remaining at 1 h (CYP2B6): 62%; remaining at 1 h (CYP1A1): 61%

— ChEMBL document CHEMBL3526051 (Drug Metab Dispos, 2012)
